Measurements published in ChEMBL document CHEMBL1134963, “Synthesis and muscarinic M(2) subtype antagonistic activity of enantiomeric pairs of 3-demethylhimbacine (3-norhimbacine) and its C(4)-epimer” (Bioorg Med Chem Lett, 2002).

Tests used:
[1] = molecular target: T1, Muscarinic acetylcholine receptor M2 (Rattus norvegicus, UniProt P10980); experiment: The compound was tested in vitro for binding activity against M2 muscarinic receptor in homogenates of the brainstem of rat using [3H]quinuclidinyl benzilate (QNB) as radioligand; type: tissue-based, Brain
T1 sequence (P10980 whole entry): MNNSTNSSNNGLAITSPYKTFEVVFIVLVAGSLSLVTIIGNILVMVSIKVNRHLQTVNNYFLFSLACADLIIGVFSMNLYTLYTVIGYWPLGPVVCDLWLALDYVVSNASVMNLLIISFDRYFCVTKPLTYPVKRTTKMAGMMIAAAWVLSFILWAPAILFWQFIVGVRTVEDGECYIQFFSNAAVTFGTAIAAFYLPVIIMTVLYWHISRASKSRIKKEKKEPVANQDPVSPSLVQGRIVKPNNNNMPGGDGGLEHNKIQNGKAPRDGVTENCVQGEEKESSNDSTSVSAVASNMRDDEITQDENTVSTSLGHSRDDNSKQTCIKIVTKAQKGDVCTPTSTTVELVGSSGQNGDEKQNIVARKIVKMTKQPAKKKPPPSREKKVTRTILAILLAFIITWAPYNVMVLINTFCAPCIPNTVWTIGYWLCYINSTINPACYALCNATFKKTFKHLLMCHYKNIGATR
In short: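 Competition binding on rat brainstem homogenate with [3H]-QNB in 50 mM Tris buffer (pH 7.4) for 90 min at 25 °C. Separation is by rapid GF-B filtration with scintillation counting. 2 μM atropine defines non-specific binding. DMSO stays under 0.1%. Ki is taken from IC50 via Cheng–Prusoff using radioligand concentration and Kd.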

[2] = molecular target: T2, Muscarinic acetylcholine receptor M1 (Rattus norvegicus, UniProt P08482); experiment: The compound was tested in vitro for binding activity against M1 muscarinic receptor in homogenates of the cerebral cortex of rat using [3H]pirenzepine as radioligand; type: tissue-based
T2 sequence (P08482 whole entry): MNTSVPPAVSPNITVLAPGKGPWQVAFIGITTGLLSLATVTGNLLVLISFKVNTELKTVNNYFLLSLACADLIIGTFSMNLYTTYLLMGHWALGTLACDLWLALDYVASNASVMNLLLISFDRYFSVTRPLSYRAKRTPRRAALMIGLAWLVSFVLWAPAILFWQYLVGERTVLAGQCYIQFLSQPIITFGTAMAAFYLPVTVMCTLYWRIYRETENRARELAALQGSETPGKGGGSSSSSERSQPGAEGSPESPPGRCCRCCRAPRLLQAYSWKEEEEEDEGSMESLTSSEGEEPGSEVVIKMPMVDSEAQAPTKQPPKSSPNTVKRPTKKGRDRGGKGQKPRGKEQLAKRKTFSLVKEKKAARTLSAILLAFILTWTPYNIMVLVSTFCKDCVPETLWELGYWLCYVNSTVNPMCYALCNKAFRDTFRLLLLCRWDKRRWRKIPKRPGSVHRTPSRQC
In short: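 Rat cerebral cortex homogenate with [3H]-pirenzepine in 50 mM Tris buffer pH 7.4, 25 °C for 90 min. Bound ligand is separated by rapid GF-B filtration and counted by liquid scintillation. Non-specific binding is defined with 2 μM atropine. Compounds in DMSO, below 0.1% final. Ki = IC50/(1 + L/Kd) by Cheng–Prusoff.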

## C[C@H]1CCC[C@H](/C=C/[C@H]2[C@H]3COC(=O)[C@H]3C[C@H]3CCCC[C@@H]32)N1C (stereo in doubt)
[1]
  Ki: 794 nM
[2]
  Ki: 1000 nM

## C[C@H]1CCC[C@H](/C=C/[C@@H]2[C@H]3COC(=O)[C@H]3C[C@H]3CCCC[C@@H]32)N1C (stereo in doubt)
[1]
  -Log Ki: 6.4
[2]
  Ki: 501 nM

## C[C@H]1CCC[C@H](/C=C/[C@H]2[C@H]3COC(=O)[C@H]3C[C@H]3CCCC[C@@H]32)N1C (stereo in doubt; 2)
[1]
  Ki: 7.94 nM
[2]
  Ki: 39.8 nM

## C[C@H]1CCC[C@H](/C=C/[C@@H]2[C@H]3COC(=O)[C@H]3C[C@H]3CCCC[C@@H]32)N1C (stereo in doubt; 3)
[1]
  Ki: 398 nM
[2]
  Ki: 631 nM

## C[C@@H]1OC(=O)[C@H]2C[C@H]3CCCC[C@@H]3[C@@H](/C=C/[C@H]3CCC[C@H](C)N3C)[C@@H]12 [HIMBACINE]
[1]
  Ki: 12.6 nM
[2]
  Ki: 79.4 nM
